Among the data in ChEMBL document CHEMBL1150419, “Structure-activity relationships of a peptide inhibitor of the human FcRn:human IgG interaction” (Bioorg Med Chem, 2008) are IC50 values, retold here.

For the experiment, the target named is IgG receptor FcRn large subunit p51 (Homo sapiens, UniProt P55899). The experiment is described as follows: Inhibition of human IgG binding to soluble human FcRn by ELISA. Put shortly: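 Biotinylated soluble human FcRn immobilized on neutravidin plates, incubated with hIgG (3 nM, constant) and peptide at varying concentrations for 2 h at 37 °C. After washing, bound hIgG detected with peroxidase-conjugated hIgG-specific Fab fragments.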
IgG receptor FcRn large subunit p51, sequence (P55899 whole entry, the tested form may be a part): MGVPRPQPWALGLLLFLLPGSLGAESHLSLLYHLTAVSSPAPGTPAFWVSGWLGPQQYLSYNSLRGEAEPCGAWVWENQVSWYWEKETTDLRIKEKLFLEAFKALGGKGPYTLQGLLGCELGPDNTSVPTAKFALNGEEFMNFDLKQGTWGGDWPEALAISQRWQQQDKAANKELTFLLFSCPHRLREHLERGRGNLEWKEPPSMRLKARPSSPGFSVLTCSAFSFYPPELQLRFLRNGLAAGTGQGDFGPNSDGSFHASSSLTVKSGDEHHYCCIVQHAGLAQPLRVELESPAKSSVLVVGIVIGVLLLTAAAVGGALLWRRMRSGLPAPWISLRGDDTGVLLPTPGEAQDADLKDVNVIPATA
For orientation: In an ELISA, binding on a coated surface is turned into a signal by an enzyme label.
For orientation: IC50 means the point on the concentration scale where inhibition reaches its midpoint. For the molecule `CC(C)C[C@H](NC(=O)CNC(=O)CNC(=O)[C@H](Cc1ccccc1)NC(=O)[C@H](Cc1cnc[nH]1)NC(=O)CNC(=O)[C@@H](NC(=O)[C@@H](NC(=O)[C@H](Cc1ccccc1)NC(=O)[C@H](CCCNC(=N)N)NC(=O)[C@@H](N)CCC(N)=O)C(C)(C)S)[C@@H](C)O)C(=O)N[C@@H](Cc1ccc(O)cc1)C(=O)N1CCC[C@H]1C(=O)N[C@@H](CCS)C(=O)N[C@@H](CC(N)=O)C(=O)NCC(=O)N1CCC[C@H]1C(=O)O`, the IC50 was 2 µM. That is a single-digit micromolar value.
In turn, `CC(C)C[C@H](NC(=O)[C@@H](C)NC(=O)CNC(=O)[C@H](Cc1ccccc1)NC(=O)[C@H](Cc1cnc[nH]1)NC(=O)CNC(=O)[C@@H](NC(=O)[C@H](CS)NC(=O)[C@H](Cc1ccccc1)NC(=O)[C@H](CCCN=C(N)N)NC(=O)[C@@H](N)CCC(N)=O)[C@@H](C)O)C(=O)N[C@@H](Cc1ccc(O)cc1)C(=O)N1CCC[C@H]1C(=O)N[C@@H](CS)C(=O)N[C@@H](CC(N)=O)C(=O)NCC(=O)N1CCC[C@H]1C(=O)O` yielded an IC50 of 57 µM.
Consider `CC(C)C[C@H](NC(=O)[C@H]1CSC2C[C@@H](NC(=O)[C@H](Cc3ccccc3)NC(=O)[C@H](Cc3cnc[nH]3)NC(=O)CNC(=O)[C@@H](NC(=O)[C@H](NC(=O)[C@H](Cc3ccccc3)NC(=O)[C@@H](N)CCCNC(=N)N)C(C)(C)S)[C@@H](C)O)C(=O)N21)C(=O)N[C@@H](Cc1ccc(O)cc1)C(=O)N1CCC[C@H]1C(=O)N[C@@H](CS)C(=O)O` (some centres not stated), for which the IC50 was 23 µM.
Then `CC(C)C[C@H](NC(=O)CNC(=O)CNC(=O)[C@H](Cc1ccccc1)NC(=O)[C@H](Cc1cnc[nH]1)NC(=O)CNC(=O)[C@@H](NC(=O)[C@H](NC(=O)[C@@H](Cc1ccccc1)NC(=O)[C@H](CCCN=C(N)N)NC(=O)[C@@H](N)CCC(N)=O)C(C)(C)S)[C@@H](C)O)C(=O)N[C@@H](Cc1ccc(O)cc1)C(=O)N1CCC[C@H]1C(=O)N[C@H](CS)C(=O)N[C@@H](CC(N)=O)C(=O)NCC(=O)N1CCC[C@H]1C(=O)O`, with 11.4 µM.
In the case of `CC(C)C[C@H](NC(=O)CNC(=O)CNC(=O)[C@H](Cc1ccccc1)NC(=O)[C@H](Cc1cnc[nH]1)NC(=O)CNC(=O)[C@@H](NC(=O)[C@H](CCCCN)NC(=O)[C@H](Cc1ccccc1)NC(=O)[C@H](CCCNC(=N)N)NC(=O)[C@@H](N)CCC(N)=O)[C@@H](C)O)C(=O)N[C@@H](Cc1ccc(O)cc1)C(=O)N1CCC[C@H]1C(=O)N[C@@H](CC(=O)O)C(=O)N[C@@H](CC(N)=O)C(=O)NCC(=O)N1CCC[C@H]1C(=O)O` it was 60 µM; in that of `CC(C)C[C@H](NC(=O)Cc1ccc(NC(=O)[C@H](Cc2ccccc2)NC(=O)[C@H](Cc2cnc[nH]2)NC(=O)CNC(=O)[C@@H](NC(=O)[C@@H](NC(=O)[C@H](Cc2ccccc2)NC(=O)[C@@H](N)CCCN=C(N)N)C(C)(C)S)[C@@H](C)O)cc1)C(=O)N[C@@H](Cc1ccc(O)cc1)C(=O)N1CCC[C@H]1C(=O)N[C@@H](CS)C(=O)O`, over 125 µM.
Then `CC(C)C[C@H](NC(=O)CNC(=O)CNC(=O)[C@H](Cc1ccccc1)NC(=O)[C@H](Cc1cnc[nH]1)NC(=O)CNC(=O)[C@@H](NC(=O)[C@H](CN)NC(=O)[C@H](Cc1ccccc1)NC(=O)[C@H](CCCNC(=N)N)NC(=O)[C@@H](N)CCC(N)=O)[C@@H](C)O)C(=O)N[C@@H](Cc1ccc(O)cc1)C(=O)N1CCC[C@H]1C(=O)N[C@@H](CC(=O)O)C(=O)N[C@@H](CC(N)=O)C(=O)NCC(=O)N1CCC[C@H]1C(=O)O`, with 120 µM; and `CC(C)C[C@H](NC(=O)CNC(=O)CNC(=O)[C@H](Cc1ccccc1)NC(=O)[C@H](Cc1cnc[nH]1)NC(=O)CNC(=O)[C@@H](NC(=O)[C@@H](NC(=O)[C@H](Cc1ccccc1)NC(=O)[C@@H](N)CCCN=C(N)N)C(C)(C)S)[C@@H](C)O)C(=O)N[C@@H](Cc1ccc(O)cc1)C(=O)N1CCC[C@H]1C(=O)N[C@@H](CS)C(=O)O`, with 2 µM.
`CC(C)C[C@H](NC(=O)CNC(=O)CNC(=O)[C@H](Cc1ccccc1)NC(=O)[C@H](Cc1cnc[nH]1)N(C)C(=O)CNC(=O)[C@@H](NC(=O)[C@@H](NC(=O)[C@H](Cc1ccccc1)NC(=O)[C@@H](N)CCCN=C(N)N)C(C)(C)S)[C@@H](C)O)C(=O)N[C@@H](Cc1ccc(O)cc1)C(=O)N1CCC[C@H]1C(=O)N[C@@H](CS)C(=O)O` gave an IC50 of over 250 µM.
In the case of `CC(C)C[C@H](NC(=O)CNC(=O)CNC(=O)[C@H](Cc1ccccc1)NC(=O)[C@H](Cc1cnc[nH]1)NC(=O)CNC(=O)[C@@H](NC(=O)[C@H](CC(=O)O)NC(=O)[C@H](Cc1ccccc1)NC(=O)[C@H](CCCN=C(N)N)NC(=O)[C@@H](N)CCC(N)=O)[C@@H](C)O)C(=O)N[C@@H](Cc1ccc(O)cc1)C(=O)N1CCC[C@H]1C(=O)N[C@@H](CN)C(=O)N[C@@H](CC(N)=O)C(=O)NCC(=O)N1CCC[C@H]1C(=O)O` it was 32 µM; in that of `CC(C)C[C@@H](C(=O)N[C@@H](Cc1ccc(O)cc1)C(=O)N1CCC[C@H]1C(=O)N[C@@H](C)C(=O)O)N(C)C(=O)CN(C)C(=O)CNC(=O)[C@H](Cc1ccccc1)NC(=O)[C@H](Cc1cnc[nH]1)NC(=O)CNC(=O)[C@@H](NC(=O)[C@@H](NC(=O)[C@H](Cc1ccccc1)NC(=O)[C@@H](N)CCCNC(=N)N)C(C)C)[C@@H](C)O`, 37 µM.
In the case of `CC(C)C[C@H](NC(=O)c1ccc(CNC(=O)[C@H](Cc2ccccc2)NC(=O)[C@H](Cc2cnc[nH]2)NC(=O)CNC(=O)[C@@H](NC(=O)[C@@H](NC(=O)[C@H](Cc2ccccc2)NC(=O)[C@@H](N)CCCNC(=N)N)C(C)(C)S)[C@@H](C)O)cc1)C(=O)N[C@@H](Cc1ccc(O)cc1)C(=O)N1CCC[C@H]1C(=O)N[C@@H](CS)C(=O)O` it was over 125 µM; in that of `CC(C)C[C@H](NC(=O)CN1CCC[C@@H](NC(=O)[C@H](Cc2ccccc2)NC(=O)[C@H](Cc2cnc[nH]2)NC(=O)CNC(=O)[C@@H](NC(=O)[C@@H](NC(=O)[C@H](Cc2ccccc2)NC(=O)[C@@H](N)CCCN=C(N)N)C(C)C)[C@@H](C)O)C1=O)C(=O)N[C@@H](Cc1ccc(O)cc1)C(=O)N1CCC[C@H]1C(=O)N[C@@H](C)C(=O)O`, 38 µM.
Molecule `CC(C)C[C@H](NC(=O)Cc1cccc(NC(=O)[C@H](Cc2ccccc2)NC(=O)[C@H](Cc2cnc[nH]2)NC(=O)CNC(=O)[C@@H](NC(=O)[C@@H](NC(=O)[C@H](Cc2ccccc2)NC(=O)[C@@H](N)CCCN=C(N)N)C(C)(C)S)[C@@H](C)O)c1)C(=O)N[C@@H](Cc1ccc(O)cc1)C(=O)N1CCC[C@H]1C(=O)N[C@@H](CS)C(=O)O` displayed an IC50 of 14 µM. This IC50 is about 2.7-fold lower than that of the molecule before.
The molecule `CC(C)C[C@H](NC(=O)CNC(=O)CNC(=O)[C@H](Cc1ccccn1)NC(=O)[C@H](Cc1cnc[nH]1)NC(=O)CNC(=O)[C@@H](NC(=O)[C@@H](NC(=O)[C@H](Cc1ccccc1)NC(=O)[C@H](CCCNC(=N)N)NC(=O)[C@@H](N)CCC(N)=O)C(C)(C)S)[C@@H](C)O)C(=O)N[C@@H](Cc1ccc(O)cc1)C(=O)N1CCC[C@H]1C(=O)N[C@@H](CS)C(=O)N[C@@H](CC(N)=O)C(=O)NCC(=O)N1CCC[C@H]1C(=O)O` yielded an IC50 of 90 µM. Against the preceding molecule, the IC50 is about 6.4-fold higher.
In turn, `CC(C)C[C@H](NC(=O)CNC(=O)[C@@H](CCCN=C(N)N)NC(=O)[C@H](Cc1ccccc1)NC(=O)[C@H](Cc1cnc[nH]1)NC(=O)CNC(=O)[C@@H](NC(=O)[C@@H](NC(=O)[C@H](Cc1ccccc1)NC(=O)[C@H](CCCN=C(N)N)NC(=O)[C@@H](N)CCC(N)=O)C(C)(C)S)[C@@H](C)O)C(=O)N[C@@H](Cc1ccc(O)cc1)C(=O)N1CCC[C@H]1C(=O)N[C@@H](CS)C(=O)N[C@@H](CC(N)=O)C(=O)NCC(=O)N1CCC[C@H]1C(=O)O` displayed an IC50 of 4.1 µM.
In the case of `CC(C)C[C@H](NC(=O)[C@H]1CCCN1C(=O)[C@@H](C)NC(=O)[C@H](Cc1ccccc1)NC(=O)[C@H](Cc1cnc[nH]1)NC(=O)CNC(=O)[C@@H](NC(=O)[C@@H](NC(=O)[C@H](Cc1ccccc1)NC(=O)[C@H](CCCN=C(N)N)NC(=O)[C@@H](N)CCC(N)=O)C(C)(C)S)[C@@H](C)O)C(=O)N[C@@H](Cc1ccc(O)cc1)C(=O)N1CCC[C@H]1C(=O)N[C@@H](CS)C(=O)N[C@@H](CC(N)=O)C(=O)NCC(=O)N1CCC[C@H]1C(=O)O` it was 3.7 µM.
In the case of `CC(C)C[C@H](NC(=O)[C@H]1CCCN1C(=O)CNC(=O)[C@H](Cc1ccccc1)NC(=O)[C@H](Cc1cnc[nH]1)NC(=O)CNC(=O)[C@@H](NC(=O)[C@@H](NC(=O)[C@H](Cc1ccccc1)NC(=O)[C@H](CCCNC(=N)N)NC(=O)[C@@H](N)CCC(N)=O)C(C)(C)S)[C@@H](C)O)C(=O)N[C@@H](Cc1ccc(O)cc1)C(=O)N1CCC[C@H]1C(=O)N[C@@H](CS)C(=O)N[C@@H](CC(N)=O)C(=O)NCC(=O)N1CCC[C@H]1C(=O)O` it was 1.4 µM; in that of `CC(C)C[C@H](NC(=O)CNC(=O)CNC(=O)[C@H](Cc1c[nH]c2ccccc12)NC(=O)[C@H](Cc1cnc[nH]1)NC(=O)CNC(=O)[C@@H](NC(=O)[C@@H](NC(=O)[C@H](Cc1ccccc1)NC(=O)[C@H](CCCN=C(N)N)NC(=O)[C@@H](N)CCC(N)=O)C(C)(C)S)[C@@H](C)O)C(=O)N[C@@H](Cc1ccc(O)cc1)C(=O)N1CCC[C@H]1C(=O)N[C@@H](CS)C(=O)N[C@@H](CC(N)=O)C(=O)NCC(=O)N1CCC[C@H]1C(=O)O`, 26 µM; in that of `CC(C)C[C@H](NC(=O)CNC(=O)[C@@H](Cc1cnc[nH]1)NC(=O)[C@H](Cc1ccccc1)NC(=O)[C@H](Cc1cnc[nH]1)NC(=O)CNC(=O)[C@@H](NC(=O)[C@@H](NC(=O)[C@H](Cc1ccccc1)NC(=O)[C@H](CCCNC(=N)N)NC(=O)[C@@H](N)CCC(N)=O)C(C)(C)S)[C@@H](C)O)C(=O)N[C@@H](Cc1ccc(O)cc1)C(=O)N1CCC[C@H]1C(=O)N[C@@H](CS)C(=O)N[C@@H](CC(N)=O)C(=O)NCC(=O)N1CCC[C@H]1C(=O)O`, 3.6 µM.
Then `CC(C)C[C@H](NC(=O)CNC(=O)CNC(=O)[C@H](Cc1ccccc1)NC(=O)[C@H](Cc1cnc[nH]1)NC(=O)CNC(=O)[C@@H](NC(=O)[C@@H](NC(=O)[C@H](Cc1ccccc1)NC(=O)[C@H](CCCN=C(N)N)NC(=O)[C@@H](N)CCC(N)=O)C(C)(C)S)[C@@H](C)O)C(=O)N[C@@H](Cc1ccc(F)cc1)C(=O)N1CCC[C@H]1C(=O)N[C@@H](CS)C(=O)N[C@@H](CC(N)=O)C(=O)NCC(=O)N1CCC[C@H]1C(=O)O`, with 26 µM.
`CC(C)C[C@@H](C(=O)N[C@@H](Cc1ccc(O)cc1)C(=O)N1CCC[C@H]1C(=O)N[C@@H](CS)C(=O)O)N(C)C(=O)CN(C)C(=O)CNC(=O)[C@H](Cc1ccccc1)NC(=O)[C@H](Cc1c[nH]nn1)NC(=O)CNC(=O)[C@@H](NC(=O)[C@@H](NC(=O)[C@H](Cc1ccccc1)NC(=O)[C@@H](N)CCCNC(=N)N)C(C)(C)S)[C@@H](C)O` yielded an IC50 of 5.7 µM.
